In ChEMBL document CHEMBL1154039, “Synthesis and biological evaluation of 1,2,4-trisubstituted imidazoles and 1,3,5-trisubstituted pyrazoles as inhibitors of transforming growth factor beta type 1 receptor (ALK5)” (Bioorg Med Chem Lett, 2009):
Active and inactive are the calls of the source. The calls are words filed in the database; no cut-off is given here.

Legend:
[1] = biological target: T1, Activin receptor type-1B (Homo sapiens) (UniProt P36896); assay: Inhibition of ALK4 expressed in baculovirus/Sf9 cells assessed as inhibition of receptor autophosphorylation at 1 uM after 3 hrs
T1 sequence (whole entry): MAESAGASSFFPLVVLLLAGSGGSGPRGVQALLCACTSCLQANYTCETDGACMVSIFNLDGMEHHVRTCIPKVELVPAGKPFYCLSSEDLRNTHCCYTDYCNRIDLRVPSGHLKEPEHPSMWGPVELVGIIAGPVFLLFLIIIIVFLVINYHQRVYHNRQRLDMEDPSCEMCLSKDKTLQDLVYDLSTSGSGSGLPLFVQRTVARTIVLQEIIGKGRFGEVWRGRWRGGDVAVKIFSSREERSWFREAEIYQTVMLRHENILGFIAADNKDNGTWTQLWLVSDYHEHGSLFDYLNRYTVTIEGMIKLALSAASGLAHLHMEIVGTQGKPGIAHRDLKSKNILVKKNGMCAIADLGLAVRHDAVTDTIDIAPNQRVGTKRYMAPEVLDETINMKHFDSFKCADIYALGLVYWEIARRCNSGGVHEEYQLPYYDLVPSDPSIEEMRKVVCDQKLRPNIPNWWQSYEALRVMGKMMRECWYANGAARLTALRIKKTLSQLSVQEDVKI
Summary of the method: (§1)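 Kinase carried a C-terminal 6-His tag and was purified on a Ni2+ affinity column. The purified kinase was preincubated with compound for 30 min at 37 °C. The reaction was started with 10–8 mol/L ATP plus Smad3 substrate and run 3 h at 30 °C. Autophosphorylation was quantified from ATP consumed, using a luminescent ATP detection assay.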

[2] = biological target: T1, Activin receptor type-1B (Homo sapiens); assay: Inhibition of ALK4 expressed in baculovirus/Sf9 cells assessed as inhibition of receptor autophosphorylation at 0.1 uM after 3 hrs; summary of the method: as §1
[3] = biological target: T2, Activin receptor type-1C (Homo sapiens) (UniProt Q8NER5); assay: Inhibition of ALK7 expressed in baculovirus/Sf9 cells assessed as inhibition of receptor autophosphorylation at 1 uM after 3 hrs; summary of the method: as §1
T2 sequence (whole entry): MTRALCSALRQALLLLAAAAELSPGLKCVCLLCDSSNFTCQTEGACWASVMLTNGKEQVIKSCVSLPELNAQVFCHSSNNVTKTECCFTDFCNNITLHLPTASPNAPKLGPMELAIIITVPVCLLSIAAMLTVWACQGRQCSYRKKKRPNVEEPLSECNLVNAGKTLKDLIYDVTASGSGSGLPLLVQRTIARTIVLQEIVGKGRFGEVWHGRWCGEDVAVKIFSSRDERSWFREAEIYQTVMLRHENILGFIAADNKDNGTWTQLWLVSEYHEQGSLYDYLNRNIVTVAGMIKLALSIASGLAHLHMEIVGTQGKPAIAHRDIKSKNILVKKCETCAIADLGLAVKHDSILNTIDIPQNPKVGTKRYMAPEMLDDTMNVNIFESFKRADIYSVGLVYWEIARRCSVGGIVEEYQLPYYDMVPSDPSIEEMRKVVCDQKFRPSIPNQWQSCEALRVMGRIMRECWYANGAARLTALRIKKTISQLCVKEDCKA

[4] = biological target: T2, Activin receptor type-1C (Homo sapiens); assay: Inhibition of ALK7 expressed in baculovirus/Sf9 cells assessed as inhibition of receptor autophosphorylation at 0.1 uM after 3 hrs; summary of the method: as §1
[5] = (§2) Cytotoxicity against human embryo lung […] cells at 30 uM by MTT assay; format: functional
Summary of the method: (§3)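 HLF cells were seeded at about 3000 per well and grown 24 h before treatment. The number of viable cells at treatment (t = 0) was measured to correct for differences in starting cell number. At the read times, MTT tetrazolium salt and phenazine methosulfate were added directly to the medium for 2–3 h.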

[6] = Selectivity for ALK5 over ALK7
Summary of the method: (§4)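 Purified C-terminally 6-His-tagged ALK4, ALK5 and ALK7, each run in a separate autophosphorylation assay. Each enzyme was preincubated with a range of compound concentrations for 30 min at 37 °C. Reactions were started with 10–8 mol/L ATP plus Smad3 and run 3 h at 30 °C. Phosphorylation was quantified as ATP consumed, using a luminescent ATP assay. Selectivity was obtained by comparing activity across the kinases.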

[7] = Selectivity for ALK5 over ALK4; summary of the method: as §4
[8] = species: Homo sapiens; assay: as §2; format: functional; summary of the method: as §3
[9] = Selectivity for ALK4 over ALK7; summary of the method: as §4
[10] = Selectivity for ALK4 over ALK5; summary of the method: as §4

Row | inhibition [1] | inhibition [2] | inhibition [3] | inhibition [4] | SMILES | Activity [5] | Activity [8] | also measured
1 | 36.6% | 13.3% | 63.6% | 30.5% | N#Cc1ccc(-c2cn(-c3ccc4c(c3)OCO4)c(-c3ccccc3F)n2)cc1 | 12.3% | – | –
2 | – | – | – | – | COc1ccc(-n2cc(C(C)(C)C)nc2-c2cccc(C)n2)cc1F | 22.1% | – | –
3 | – | – | – | – | COc1ccc(-n2cc(-c3ccc(C(N)=O)cc3)nc2-c2cccc(C)n2)cc1F | 9.1% | – | –
4 | 66.8% | 39.4% | 64% | 4.2% | Cc1cccc(-n2nc(-c3ccc(C(N)=O)cc3)cc2-c2ccc3c(c2)OCO3)n1 | 5.6% | – | Selectivity ratio [6]: 10; Selectivity ratio [7]: 10
5 | – | – | – | – | Cc1cccc(-c2nc(C(C)(C)C)cn2-c2ccc(F)cc2)n1 | 59% | – | –
6 | 29.8% | 15.6% | 41.3% | 4.5% | Cc1cccc(-c2nc(-c3ccc(C(N)=O)cc3)cn2-c2ccc3c(c2)OCO3)n1 | 14.9% | – | –
7 | – | – | – | – | Cc1cccc(-c2nc(-c3ccc(C#N)cc3)cn2-c2ccc(F)cc2)n1 | 20.2% | – | –
8 | – | – | – | – | NC(=O)c1ccc(-c2cc(-c3ccccn3)n(-c3ccc4c(c3)OCO4)n2)cc1 | – | inactive | –
9 | – | – | – | – | NC(=O)c1ccc(-c2cn(-c3ccc4c(c3)OCCO4)c(-c3ccccn3)n2)cc1 | 21% | – | –
10 | – | – | – | – | COc1ccccc1-n1nc(-c2ccc(C(N)=O)cc2)cc1-c1ccc(F)cc1 | – | inactive | –
11 | – | – | – | – | O=C(O)c1ccc(-c2cc(-c3ccc4c(c3)OCO4)n(-c3ccccc3F)n2)cc1 | 5.4% | – | –
12 | – | – | – | – | Cc1cccc(-c2nc(C(C)(C)C)cn2-c2ccc3c(c2)OCCO3)n1 | – | inactive | –
13 | 34.5% | 25% | 35.1% | 16.2% | Cc1cccc(-c2nc(-c3ccc(C(N)=O)cc3)cn2-c2ccc(F)cc2)n1 | 19.1% | – | –
14 | – | – | – | – | NC(=O)c1ccc(-c2cc(-c3ccc4c(c3)OCO4)n(-c3ccccc3C(F)(F)F)n2)cc1 | – | inactive | –
15 | – | – | – | – | NC(=O)c1ccc(-c2cc(-c3ccc(F)cc3)n(-c3ccccn3)n2)cc1 | 23.7% | – | –
16 | – | – | – | – | Cc1cccc(-c2nc(C(C)(C)C)cn2-c2ccc3c(c2)OCO3)n1 | 7.3% | – | –
17 | 73.7% | 65.6% | 54.8% | 24.5% | NC(=O)c1ccc(-c2cn(-c3ccc4c(c3)OCO4)c(-c3ccccn3)n2)cc1 | 21.6% | – | –
18 | – | – | – | – | NC(=O)c1ccc(-c2cc(-c3ccc(F)cc3)n(-c3ccccc3O)n2)cc1 | – | inactive | –
19 | – | – | – | – | NC(=O)c1ccc(-c2cc(-c3ccc4c(c3)OCO4)n(-c3nccs3)n2)cc1 | – | inactive | –
20 | – | – | – | – | OCc1ccc(-c2cc(-c3ccc4c(c3)OCO4)n(-c3ccccc3F)n2)cc1 | – | inactive | –
21 | – | – | – | – | COc1ccc(-n2cc(-c3ccc(C#N)cc3)nc2-c2cccc(C)n2)cc1F | 57% | – | –

Row | inhibition [1] | inhibition [2] | inhibition [3] | inhibition [4] | SMILES | Activity [5] | Activity [8] | also measured
22 | 41.9% | 3.2% | 57.4% | 50.9% | NC(=O)c1ccc(-c2cc(-c3ccccc3F)n(-c3ccc4c(c3)OCO4)n2)cc1 | 0.52% | – | –
23 | – | – | – | – | Cc1cccc(-c2nc(-c3ccc(C#N)cc3)cn2-c2ccc3c(c2)OCCO3)n1 | 28% | – | –
24 | – | – | – | – | NC(=O)c1ccc(-c2cc(-c3ccc(F)cc3)n(-c3ccccc3F)n2)cc1 | 19.54% | – | –
25 | – | – | – | – | NC(=O)c1ccc(-c2nc(-c3ccccn3)c(-c3ccc4c(c3)OCO4)[nH]2)cc1 [SB-431542] | 55% | – | –
26 | 74.7% | 70% | 57.3% | 35.5% | NC(=O)c1ccc(-c2cc(-c3ccc4c(c3)OCO4)n(-c3ccccn3)n2)cc1 | 26.7% | – | –
27 | – | – | – | – | N#Cc1ccc(-c2cc(-c3ccc4c(c3)OCO4)n(-c3ccccn3)n2)cc1 | – | inactive | –
28 | 77.7% | 53.6% | 73.4% | 31.4% | Cc1cccc(-n2nc(-c3ccc(C#N)cc3)cc2-c2ccc3c(c2)OCO3)n1 | 15.4% | – | –
29 | – | – | – | – | COc1ccc(-c2cc(-c3ccc(C#N)cc3)nn2-c2ccccn2)cc1OC | – | inactive | –
30 | – | – | – | – | NC(=O)c1ccc(-c2cc(-c3ccc4c(c3)OCO4)n(-c3ccccc3)n2)cc1 | – | inactive | –
31 | – | – | – | – | COc1ccc(-c2cc(-c3ccc(C(N)=O)cc3)nn2-c2ccccn2)cc1OC | 5.3% | – | –
32 | 50.7% | 15.5% | 39.1% | 22.7% | NC(=O)c1ccc(-c2cc(-c3ccc4c(c3)OCO4)n(-c3ccccc3F)n2)cc1 | – | inactive | –
33 | – | – | – | – | COc1ccccc1-n1nc(-c2ccc(C(N)=O)cc2)cc1-c1ccc2c(c1)OCO2 | – | inactive | –
34 | – | – | – | – | COc1ccc(-c2cc(-c3ccc(C#N)cc3)nn2-c2ccccc2F)cc1OC | – | inactive | –
35 | – | – | – | – | N#Cc1ccc(-c2cc(-c3ccc4c(c3)OCO4)n(-c3ccccc3F)n2)cc1 | – | inactive | –
36 | 93.7% | 73.8% | 56.5% | 34.8% | NC(=O)c1ccc(-c2cc(-c3ccc(O)c(O)c3)n(-c3ccccc3O)n2)cc1 | 48.9% | – | Selectivity ratio [9]: > 10; Selectivity ratio [10]: > 10
37 | 70.4% | 32.1% | 65.8% | 5.3% | COc1ccc(-c2cc(-c3ccc(C(N)=O)cc3)nn2-c2ccccc2F)cc1OC | 19.4% | – | –
38 | 49.3% | 28.5% | 25% | 13.4% | Cc1cccc(-c2nc(-c3ccc(C(N)=O)cc3)cn2-c2ccc3c(c2)OCCO3)n1 | 0.7% | – | –
39 | – | – | – | – | NC(=O)c1ccc(-c2cn(-c3ccc4c(c3)OCO4)c(-c3ccccc3F)n2)cc1 | – | inactive | –
40 | 76.9% | 45.5% | 44.6% | 33.9% | Cc1cccc(-c2nc(-c3ccc(C#N)cc3)cn2-c2ccc3c(c2)OCO3)n1 | 4% | – | –
41 | – | – | – | – | N#Cc1ccc(-c2cc(-c3ccccc3F)n(-c3ccc4c(c3)OCO4)n2)cc1 | 57.5% | – | –
